Experimental data taken from ChEMBL document CHEMBL1154690, “Identification of novel, selective, and stable inhibitors of class II histone deacetylases. Validation studies of the inhibition of the enzymatic activity of HDAC4 by small molecules as a novel approach for cancer therapy” (J Med Chem, 2009).

Assays:
[1] = Inhibition of constitutively active mutant HDAC4 (653-1084) from Escherichia coli
Outline: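 Bacterially expressed HDAC4 carrying an H-to-Y active-site mutation, giving a constitutively active mutant enzyme, was used in the enzymatic inhibition assay.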

[2] = target: T1, Protein deacetylase HDAC6 (Homo sapiens, UniProt Q9UBN7); assay: Inhibition of HDAC6
T1 sequence (Q9UBN7 whole entry): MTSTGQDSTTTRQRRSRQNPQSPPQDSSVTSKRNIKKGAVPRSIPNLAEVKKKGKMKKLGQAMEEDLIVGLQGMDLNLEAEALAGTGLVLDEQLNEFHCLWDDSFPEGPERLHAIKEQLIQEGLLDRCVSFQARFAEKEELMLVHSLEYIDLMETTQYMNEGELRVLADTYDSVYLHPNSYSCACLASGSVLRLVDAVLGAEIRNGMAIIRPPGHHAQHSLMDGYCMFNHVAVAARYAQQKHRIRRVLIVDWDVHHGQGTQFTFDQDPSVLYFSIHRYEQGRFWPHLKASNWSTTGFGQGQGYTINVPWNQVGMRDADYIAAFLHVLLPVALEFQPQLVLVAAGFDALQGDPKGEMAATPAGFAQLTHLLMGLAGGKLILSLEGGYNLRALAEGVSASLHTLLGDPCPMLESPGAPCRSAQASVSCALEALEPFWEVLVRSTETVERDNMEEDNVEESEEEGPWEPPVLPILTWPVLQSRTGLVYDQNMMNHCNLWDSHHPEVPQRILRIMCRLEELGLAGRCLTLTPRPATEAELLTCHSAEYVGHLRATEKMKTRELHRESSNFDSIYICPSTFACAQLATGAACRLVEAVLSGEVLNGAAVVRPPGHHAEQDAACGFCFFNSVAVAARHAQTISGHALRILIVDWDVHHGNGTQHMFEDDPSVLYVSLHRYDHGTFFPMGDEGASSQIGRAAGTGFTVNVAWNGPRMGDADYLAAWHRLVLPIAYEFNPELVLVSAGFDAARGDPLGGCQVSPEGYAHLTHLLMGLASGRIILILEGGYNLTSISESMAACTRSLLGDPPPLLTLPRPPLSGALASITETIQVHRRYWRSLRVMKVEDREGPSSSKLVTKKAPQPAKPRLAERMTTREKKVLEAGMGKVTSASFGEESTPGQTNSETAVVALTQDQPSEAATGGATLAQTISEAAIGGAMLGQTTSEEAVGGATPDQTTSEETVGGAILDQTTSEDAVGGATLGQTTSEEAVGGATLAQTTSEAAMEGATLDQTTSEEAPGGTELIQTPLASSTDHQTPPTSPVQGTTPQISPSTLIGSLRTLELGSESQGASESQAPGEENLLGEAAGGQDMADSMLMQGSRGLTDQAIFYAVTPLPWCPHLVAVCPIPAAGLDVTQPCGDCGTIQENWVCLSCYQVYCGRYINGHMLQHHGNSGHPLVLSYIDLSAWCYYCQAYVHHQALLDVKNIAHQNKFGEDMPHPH

Histone deacetylase 1 [3] = target: T2, Histone deacetylase 1 (Homo sapiens, UniProt Q13547); assay: Inhibition of HDAC1
[4] = Inhibition of wild type HDAC4 (653-1084) from Escherichia coli
Outline: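 Wild-type HDAC4 expressed in bacteria was assayed with an unnatural trifluoroacetyl-lysine substrate to boost its enzymatic efficiency.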

[5] = Metabolic stability in S9 fraction of human HACT116 cells assessed as half life by LC-MS/MS analysis; format: ADME, subcellular; conditions: S9 fraction of HACT116 (HCT116) cells
[6] = Metabolic stability in human HCT116 cells assessed as half life by LC-MS/MS analysis; format: ADME, cell-based, HCT-116
[7] = Selectivity ratio of IC50 for Escherichia coli HDAC4 WT (653-1084) to IC50 for HDAC1
Histone deacetylase 1 [8] = target: T2, Histone deacetylase 1; assay: Inhibition of HDAC1 in human HCT116 cells assessed as inhibition of histone-H3 deacetylation after 24 hrs; format: cell-based, HCT-116
Outline: (§1)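 HCT116 cells were exposed to inhibitor for 72 h in the proliferation assay, or for 24 h for the histone H3 and α-tubulin deacetylation read-outs. Medium was replaced with fresh inhibitor every 12 h throughout. EC50 was taken as the mean of two independent determinations.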

HCT-116 = assay: Antiproliferative activity against human HCT116 cells after 72 hrs; format: functional, cell-based; conditions: HCT-116, 72 h; outline: as §1
[9] = target: T1, Protein deacetylase HDAC6; assay: Inhibition of HDAC6 in human HCT116 cells assessed as alpha-tubulin hyperacetylation after 24 hrs; format: cell-based, HCT-116; outline: as §1

T2 sequence (Q13547 whole entry): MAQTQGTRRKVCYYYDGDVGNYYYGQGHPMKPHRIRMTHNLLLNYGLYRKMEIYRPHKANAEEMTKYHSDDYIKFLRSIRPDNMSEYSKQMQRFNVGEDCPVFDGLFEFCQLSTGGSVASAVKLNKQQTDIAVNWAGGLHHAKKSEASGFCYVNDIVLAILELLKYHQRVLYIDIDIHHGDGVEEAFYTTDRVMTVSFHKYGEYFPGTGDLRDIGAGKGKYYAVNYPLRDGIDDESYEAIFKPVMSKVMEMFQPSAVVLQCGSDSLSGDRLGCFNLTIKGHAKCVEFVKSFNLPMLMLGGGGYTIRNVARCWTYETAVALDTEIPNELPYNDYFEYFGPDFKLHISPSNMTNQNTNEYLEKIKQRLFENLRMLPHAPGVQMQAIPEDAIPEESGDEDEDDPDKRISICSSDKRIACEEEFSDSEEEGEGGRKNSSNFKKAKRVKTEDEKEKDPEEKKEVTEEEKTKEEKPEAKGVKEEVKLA

| SMILES | IC50 [1] [nM] | IC50 [2] [nM] | IC50 (Histone deacetylase 1 [3]) [nM] | IC50 [4] [nM] | half-life [5] [h] | half-life [6] [h] | Ratio IC50 [7] | EC50 (Histone deacetylase 1 [8]) [nM] | EC50 (HCT-116) [nM] | EC50 [9] [nM] |
| --- | --- | --- | --- | --- | --- | --- | --- | --- | --- | --- |
| O=C(c1ccc(-c2ccc3nccnc3c2)s1)C(F)(F)F | 54 | 15 | 910 | 160 | 0.167 | – | – | – | – | – |
| O=C(c1ccc(-c2ccc3c(c2)OCCO3)s1)C(F)(F)F | 1400 | 37 | > 10000 | > 10000 | – | – | – | – | – | – |
| O=C(c1ccc(-c2nc(CS(=O)(=O)Cc3ccc(F)cc3)no2)s1)C(F)(F)F | 680 | – | – | 60 | > 2 | – | – | – | – | – |
| CN(Cc1ccc2nccnc2c1)C(=O)c1ccc(C(=O)C(F)(F)F)s1 | 87 | – | – | 98 | 0.25 | – | – | – | – | – |
| N#Cc1ccc(-c2ccc(C(=O)C(F)(F)F)s2)cc1 | 14 | 41 | 2700 | 160 | > 2 | 8 | – | – | – | – |
| O=C(c1ccc(-c2nc(CS(=O)(=O)c3cccs3)no2)s1)C(F)(F)F | 1000 | – | – | 35 | 0.867 | 6 | – | – | – | – |
| O=C(c1ccc(-c2ccc3[nH]ccc3c2)s1)C(F)(F)F | 6200 | > 5000 | > 10000 | > 10000 | – | – | – | – | – | – |
| CC(=O)c1ccc(-c2ccc(C(=O)C(F)(F)F)s2)cc1 | 12 | 29 | > 10000 | 72 | > 2 | – | – | – | – | – |
| CS(=O)(=O)Cc1noc(-c2ccc(C(=O)C(F)(F)F)s2)n1 | 780 | 230 | 2700 | 24 | > 2 | – | > 100 | 9000 | 12800 | 640 |
| COc1ccc(-c2ccc(C(=O)C(F)(F)F)s2)cc1 | > 1000 | > 1000 | > 1000 | 110 | – | – | – | – | – | – |
| CCCS(=O)(=O)Cc1noc(-c2ccc(C(=O)C(F)(F)F)s2)n1 | 520 | – | – | 30 | – | – | – | – | – | – |

Further lines, results first:

| IC50 [1] [nM] | IC50 [2] [nM] | IC50 (Histone deacetylase 1 [3]) [nM] | IC50 [4] [nM] | half-life [5] [h] | half-life [6] [h] | Ratio IC50 [7] | EC50 (Histone deacetylase 1 [8]) [nM] | EC50 (HCT-116) [nM] | EC50 [9] [nM] | SMILES |
| --- | --- | --- | --- | --- | --- | --- | --- | --- | --- | --- |
| > 10000 | 1900 | > 10000 | 3200 | – | – | – | – | – | – | O=C(c1cc(-c2ccccc2)cs1)C(F)(F)F |
| 2800 | 170 | > 20000 | 2800 | – | – | – | – | – | – | O=C(c1ccc(-c2ccccc2)s1)C(F)(F)F |
| 60 | 27 | 2500 | 74 | – | – | – | – | – | – | O=C(O)c1ccc(-c2ccc(C(=O)C(F)(F)F)s2)cc1 |
| 3500 | 6300 | > 10000 | > 10000 | – | – | – | – | – | – | COc1ccccc1-c1ccc(C(=O)C(F)(F)F)s1 |
| 190 | 210 | 3700 | 130 | 0.25 | – | 25 | – | – | – | O=C(c1cnc(-c2ccccc2)s1)C(F)(F)F |
| > 1000 | > 1000 | > 1000 | 540 | – | – | – | – | – | – | O=C(c1ccc(-c2ccccn2)s1)C(F)(F)F |
| 96 | 70 | 12800 | 310 | – | 11 | – | > 50000 | > 50000 | 1000 | O=C(O)c1cccc(-c2ccc(C(=O)C(F)(F)F)s2)c1 |
| > 5000 | 3100 | > 10000 | 3800 | – | – | – | – | – | – | COc1cccc(-c2ccc(C(=O)C(F)(F)F)s2)c1 |
